Assay results as given in ChEMBL document CHEMBL4610026, “Design, synthesis and evaluation of protein disulfide isomerase inhibitors with nitric oxide releasing activity” (Bioorg Med Chem Lett, 2020).
Activity calls are given as the source filed them. The rule behind the calls is not given here.

Key:
[1] = species: Homo sapiens; test: Nitrosylation activity at recombinant PDI (unknown origin) assessed as generation of s-nitrosylated PDI at 50 uM measured after 30 mins in presence of dithiothreitol by biotin switch assay based Western blot analysis
Procedure, shortened: (§1)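 Biotin-switch detection of S-nitrosylated PDI: 400 ng purified recombinant PDI exposed to NO donor (1, 50, 300 or 600 μM) for 30 min, or left untreated.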

[2] = molecular target: T1, Protein disulfide-isomerase (Bos taurus) (UniProt P05307); test: Inhibition of bovine liver PDI at 50 uM preincubated for 30 mins followed by insulin addition for 1 hr by insulin-aggregation assay relative to control
T1 sequence (whole entry): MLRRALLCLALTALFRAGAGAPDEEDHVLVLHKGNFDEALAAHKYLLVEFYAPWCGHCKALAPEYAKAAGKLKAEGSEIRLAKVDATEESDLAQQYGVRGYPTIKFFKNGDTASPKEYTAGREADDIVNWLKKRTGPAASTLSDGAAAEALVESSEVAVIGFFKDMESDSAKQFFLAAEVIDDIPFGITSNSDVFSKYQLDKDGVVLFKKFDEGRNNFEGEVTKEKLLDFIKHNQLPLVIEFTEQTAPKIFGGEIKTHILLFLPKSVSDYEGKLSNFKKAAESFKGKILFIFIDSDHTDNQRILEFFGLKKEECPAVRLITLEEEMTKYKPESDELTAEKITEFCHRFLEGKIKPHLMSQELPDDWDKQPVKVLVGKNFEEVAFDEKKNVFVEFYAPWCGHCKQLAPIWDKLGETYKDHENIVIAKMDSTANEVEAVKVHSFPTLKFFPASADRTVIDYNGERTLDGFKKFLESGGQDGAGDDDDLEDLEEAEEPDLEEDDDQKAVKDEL

[3] = tested on: HeLa; test: Antiproliferative activity against human HeLa cells assessed as cell growth inhibition at 600 uM by CCK-8 assay relative to control; type: functional; details: read-out: GI
[4] = tested on: HEK-293T; test: Cytotoxicity against human HEK293T cells assessed as cell growth inhibition; type: cell-based
[5] = species: Homo sapiens; test: Nitrosylation activity at recombinant PDI (unknown origin) assessed as generation of S-nitrosylated PDI at 50 uM measured after 30 mins by biotin switch assay based Western blot analysis; procedure, shortened: as §1
[6] = tested on: HeLa; test: Antiproliferative activity against human HeLa cells assessed as cell growth inhibition by CCK-8 assay; type: functional, cell-based
[7] = tested on: SH-SY5Y; test: Antiproliferative activity against human SH-SY5Y cells assessed as cell growth inhibition at 600 uM by CCK-8 assay relative to control; type: functional; details: read-out: GI
[8] = tested on: SH-SY5Y; test: Antiproliferative activity against human SH-SY5Y cells assessed as cell growth inhibition by CCK-8 assay; type: functional, cell-based
[9] = molecular target: T1, Protein disulfide-isomerase (Bos taurus); test: Inhibition of bovine liver PDI preincubated for 30 mins followed by insulin addition for 1 hr by insulin-aggregation assay
[10] = species: Homo sapiens; test: Nitrosylation activity at recombinant PDI (unknown origin) assessed as generation of S-nitrosylated PDI at 600 uM measured after 30 mins by biotin-switch assay based Western blot analysis; procedure, shortened: as §1
[11] = species: Homo sapiens; test: Nitrosylation activity at recombinant PDI (unknown origin) assessed as generation of S-nitrosylated PDI at 600 uM measured after 30 mins in presence of dithiothreitol by biotin switch assay based Western blot analysis; procedure, shortened: as §1
[12] = tested on: HeLa; test: Antiproliferative activity against human HeLa cells assessed as cell growth inhibition at 5 uM by CCK-8 assay; type: functional, cell-based
[13] = molecular target: T1, Protein disulfide-isomerase (Bos taurus); details: 0.1 to 50 uM
[14] = tested on: SH-SY5Y; test: Antiproliferative activity against human SH-SY5Y cells assessed as cell growth inhibition at 5 uM by CCK-8 assay; type: functional, cell-based

Activity [1]	inhibition [2]	Activity [5]	inhibition [9]	Activity [10]	Activity [11]	inhibition [13]	SMILES	inhibition of growth at 600 µM [3] [%]	Activity [4]	growth inhibition (GI) [6]	inhibition of growth at 600 µM [7] [%]	growth inhibition (GI) [8]	growth inhibition (GI) [12]	growth inhibition (GI) [14]
inactive	inactive	Active					N[C@@H](CCC(=O)N[C@@H](CSN=O)C(=O)NCC(=O)O)C(=O)O [S-NITROSOGLUTATHIONE]	40	Non-Toxic	Active	40	Active		
	50%		Dose-dependent effect	Active	inactive		C#CCOC(=O)C1(C)c2[nH]c3ccccc3c2CCN1C(=O)CN(N=O)c1ccccc1 (stereo not given)	40	Non-Toxic	Dose-dependent effect	40	Dose-dependent effect		
						Active	C#CCOC(=O)C1(C)c2[nH]c3ccccc3c2CCN1C(=O)CCl (stereo not given)						Active	Active
